Measured values from the M2OR odorant receptor database.

Assays:
Details in all cases: stereoisomer not certain
[1] = tested on: OR4C3
In short: (§1)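 Assay methods differ from source to source, frequently being transient luciferase assays in mammalian cell lines. For each receptor–molecule pair, the label responsive (active) applies when the original authors judged the measured signal statistically different from baseline, and non-responsive (inactive) applies otherwise.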

[2] = target: T1, OR3A4P (Homo sapiens) (UniProt P47883)
T1 sequence (whole entry): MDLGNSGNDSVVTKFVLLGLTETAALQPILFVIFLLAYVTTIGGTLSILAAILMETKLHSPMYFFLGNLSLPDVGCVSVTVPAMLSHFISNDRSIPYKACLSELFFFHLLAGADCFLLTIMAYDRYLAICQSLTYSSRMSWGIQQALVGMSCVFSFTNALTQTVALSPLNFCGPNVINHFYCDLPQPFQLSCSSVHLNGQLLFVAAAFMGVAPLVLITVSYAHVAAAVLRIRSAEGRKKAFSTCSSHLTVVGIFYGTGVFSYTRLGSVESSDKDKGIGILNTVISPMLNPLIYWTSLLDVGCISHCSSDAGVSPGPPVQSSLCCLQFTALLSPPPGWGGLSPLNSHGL
In short: as §1

[3] = target: OR4A15 (Homo sapiens) (UniProt Q8NGL6)
In short: as §1

[4] = target: T2, OR4A16 (Homo sapiens) (UniProt Q8NH70)
T2 sequence (whole entry): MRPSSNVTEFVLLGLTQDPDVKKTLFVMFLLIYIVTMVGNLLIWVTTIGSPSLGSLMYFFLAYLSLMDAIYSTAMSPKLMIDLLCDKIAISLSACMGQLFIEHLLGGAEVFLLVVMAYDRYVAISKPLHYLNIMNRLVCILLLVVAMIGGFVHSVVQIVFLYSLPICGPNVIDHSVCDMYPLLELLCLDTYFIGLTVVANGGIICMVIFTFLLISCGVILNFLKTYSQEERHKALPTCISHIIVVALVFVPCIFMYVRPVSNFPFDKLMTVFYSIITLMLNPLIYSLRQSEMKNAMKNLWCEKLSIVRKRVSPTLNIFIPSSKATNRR
In short: as §1

[5] = target: T3, OR4A47 (Homo sapiens) (UniProt Q6IF82)
T3 sequence (whole entry): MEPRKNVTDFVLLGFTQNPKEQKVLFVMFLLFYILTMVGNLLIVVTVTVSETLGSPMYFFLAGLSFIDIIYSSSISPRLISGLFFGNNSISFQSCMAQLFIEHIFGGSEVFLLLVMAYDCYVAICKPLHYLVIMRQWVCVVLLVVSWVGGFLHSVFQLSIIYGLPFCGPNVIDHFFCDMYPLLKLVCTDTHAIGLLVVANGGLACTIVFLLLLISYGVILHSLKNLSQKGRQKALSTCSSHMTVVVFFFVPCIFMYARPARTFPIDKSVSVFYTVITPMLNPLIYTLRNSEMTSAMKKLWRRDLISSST
In short: as §1

[6] = target: T4, OR4A5 (Homo sapiens) (UniProt Q8NH83)
T4 sequence (whole entry): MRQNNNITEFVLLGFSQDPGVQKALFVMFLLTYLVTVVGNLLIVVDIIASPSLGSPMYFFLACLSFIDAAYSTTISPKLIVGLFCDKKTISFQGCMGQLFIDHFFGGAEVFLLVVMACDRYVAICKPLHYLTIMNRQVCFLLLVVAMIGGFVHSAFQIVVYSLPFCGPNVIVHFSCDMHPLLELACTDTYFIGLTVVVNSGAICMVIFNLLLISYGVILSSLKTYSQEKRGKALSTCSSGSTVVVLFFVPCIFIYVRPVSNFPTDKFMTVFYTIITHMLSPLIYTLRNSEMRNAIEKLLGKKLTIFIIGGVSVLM
In short: as §1

[7] = target: T5, OR4B1 (Homo sapiens) (UniProt Q8NGF8)
T5 sequence (whole entry): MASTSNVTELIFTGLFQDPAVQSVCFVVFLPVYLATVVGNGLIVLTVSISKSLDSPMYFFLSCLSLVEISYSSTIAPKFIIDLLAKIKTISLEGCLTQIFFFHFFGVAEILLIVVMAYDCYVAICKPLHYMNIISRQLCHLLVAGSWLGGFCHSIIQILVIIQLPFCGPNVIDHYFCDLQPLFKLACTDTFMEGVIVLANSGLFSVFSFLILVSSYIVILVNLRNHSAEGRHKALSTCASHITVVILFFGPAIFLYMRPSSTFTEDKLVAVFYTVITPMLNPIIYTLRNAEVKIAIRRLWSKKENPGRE
In short: as §1

[8] = target: T6, OR4C11 (Homo sapiens) (UniProt Q6IEV9)
T6 sequence (whole entry): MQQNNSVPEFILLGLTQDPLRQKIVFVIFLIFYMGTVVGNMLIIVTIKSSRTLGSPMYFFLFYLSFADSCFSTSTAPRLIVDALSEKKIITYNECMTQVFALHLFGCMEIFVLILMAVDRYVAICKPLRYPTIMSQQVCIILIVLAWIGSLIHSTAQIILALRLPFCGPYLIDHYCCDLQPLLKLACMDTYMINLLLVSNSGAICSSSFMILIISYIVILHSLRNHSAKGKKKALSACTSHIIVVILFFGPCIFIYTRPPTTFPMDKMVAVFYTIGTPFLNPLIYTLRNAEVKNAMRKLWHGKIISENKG
In short: as §1

[9] = target: OR4C12 (Homo sapiens) (UniProt Q96R67)
In short: as §1

[10] = target: OR4C13 (Homo sapiens) (UniProt Q8NGP0)
In short: as §1

[11] = target: OR4C15 (Homo sapiens) (UniProt Q8NGM1)
In short: as §1

[12] = target: T7, OR4C16 (Homo sapiens) (UniProt Q8NGL9)
T7 sequence (whole entry): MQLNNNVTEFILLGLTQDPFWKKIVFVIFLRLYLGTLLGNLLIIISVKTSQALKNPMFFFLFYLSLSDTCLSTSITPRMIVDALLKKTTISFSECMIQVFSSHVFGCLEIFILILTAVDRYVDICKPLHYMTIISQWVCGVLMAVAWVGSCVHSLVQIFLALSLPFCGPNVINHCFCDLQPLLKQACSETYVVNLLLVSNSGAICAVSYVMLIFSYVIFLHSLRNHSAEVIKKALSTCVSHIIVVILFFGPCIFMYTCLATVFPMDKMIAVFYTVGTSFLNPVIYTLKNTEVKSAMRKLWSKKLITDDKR
In short: as §1

[13] = target: OR4C3 (Homo sapiens) (UniProt Q8NH37)
In short: as §1

[14] = target: T8, OR4C45 (Homo sapiens) (UniProt A6NMZ5)
T8 sequence (whole entry): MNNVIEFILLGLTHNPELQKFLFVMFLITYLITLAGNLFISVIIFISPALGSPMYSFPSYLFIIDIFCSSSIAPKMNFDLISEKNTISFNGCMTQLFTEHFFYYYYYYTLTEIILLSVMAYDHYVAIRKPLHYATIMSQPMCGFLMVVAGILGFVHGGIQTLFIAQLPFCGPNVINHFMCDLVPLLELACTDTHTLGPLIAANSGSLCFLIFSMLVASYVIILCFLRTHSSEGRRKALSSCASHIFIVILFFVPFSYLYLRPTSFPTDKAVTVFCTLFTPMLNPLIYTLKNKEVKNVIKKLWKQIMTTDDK
In short: as §1

[15] = target: OR4C46 (Homo sapiens) (UniProt A6NHA9)
In short: as §1

[16] = target: OR4C5 (Homo sapiens) (UniProt Q8NGB2)
In short: as §1

[17] = target: OR4C6 (Homo sapiens) (UniProt Q8NH72)
In short: as §1

[18] = tested on: T9, OR3A3 T48I L132F
T9 sequence (whole entry): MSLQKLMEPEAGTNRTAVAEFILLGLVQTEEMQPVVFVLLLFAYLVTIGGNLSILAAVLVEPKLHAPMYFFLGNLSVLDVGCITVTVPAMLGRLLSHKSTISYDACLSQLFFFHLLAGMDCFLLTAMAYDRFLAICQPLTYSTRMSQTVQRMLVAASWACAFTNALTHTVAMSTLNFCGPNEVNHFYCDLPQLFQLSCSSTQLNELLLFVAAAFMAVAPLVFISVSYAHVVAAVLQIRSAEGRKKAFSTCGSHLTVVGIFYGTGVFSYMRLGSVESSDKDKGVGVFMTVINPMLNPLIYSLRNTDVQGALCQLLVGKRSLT
In short: as §1

[19] = target: OR4C45 (Homo sapiens) (UniProt A6NMZ5); remark: listed apart in the source
In short: as §1
Target sequence in this assay (A6NMZ5 whole entry): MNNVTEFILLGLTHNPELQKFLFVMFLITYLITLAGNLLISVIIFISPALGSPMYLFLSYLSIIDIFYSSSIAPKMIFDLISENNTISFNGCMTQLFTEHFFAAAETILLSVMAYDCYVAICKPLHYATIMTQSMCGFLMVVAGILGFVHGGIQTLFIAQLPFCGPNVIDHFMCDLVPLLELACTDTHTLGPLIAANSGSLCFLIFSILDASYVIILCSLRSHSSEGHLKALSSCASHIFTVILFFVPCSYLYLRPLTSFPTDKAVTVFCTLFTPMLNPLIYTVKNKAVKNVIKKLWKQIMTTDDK

[20] = target: OR4A8 (Homo sapiens) (UniProt P0C604)
In short: as §1

OR4A15 (Homo sapiens), sequence (Q8NGL6 whole entry): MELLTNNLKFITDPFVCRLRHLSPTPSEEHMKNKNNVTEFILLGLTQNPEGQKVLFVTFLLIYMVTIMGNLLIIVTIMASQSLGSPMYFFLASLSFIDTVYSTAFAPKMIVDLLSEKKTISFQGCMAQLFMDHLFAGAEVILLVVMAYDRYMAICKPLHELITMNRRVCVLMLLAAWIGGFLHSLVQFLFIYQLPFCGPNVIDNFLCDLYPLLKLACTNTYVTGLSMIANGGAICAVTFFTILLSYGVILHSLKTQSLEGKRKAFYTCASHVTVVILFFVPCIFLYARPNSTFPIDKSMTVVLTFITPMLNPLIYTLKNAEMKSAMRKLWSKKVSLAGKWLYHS
OR4C13 (Homo sapiens), sequence (Q8NGP0 whole entry): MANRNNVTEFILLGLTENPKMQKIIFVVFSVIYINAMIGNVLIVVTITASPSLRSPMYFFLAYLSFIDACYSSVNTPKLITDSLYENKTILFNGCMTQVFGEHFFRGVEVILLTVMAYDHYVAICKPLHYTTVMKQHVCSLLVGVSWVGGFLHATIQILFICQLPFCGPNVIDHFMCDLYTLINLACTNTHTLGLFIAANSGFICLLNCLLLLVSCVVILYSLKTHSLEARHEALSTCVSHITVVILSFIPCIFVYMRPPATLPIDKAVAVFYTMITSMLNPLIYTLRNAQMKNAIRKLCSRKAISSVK
OR4C3 (Homo sapiens), sequence (Q8NH37 whole entry): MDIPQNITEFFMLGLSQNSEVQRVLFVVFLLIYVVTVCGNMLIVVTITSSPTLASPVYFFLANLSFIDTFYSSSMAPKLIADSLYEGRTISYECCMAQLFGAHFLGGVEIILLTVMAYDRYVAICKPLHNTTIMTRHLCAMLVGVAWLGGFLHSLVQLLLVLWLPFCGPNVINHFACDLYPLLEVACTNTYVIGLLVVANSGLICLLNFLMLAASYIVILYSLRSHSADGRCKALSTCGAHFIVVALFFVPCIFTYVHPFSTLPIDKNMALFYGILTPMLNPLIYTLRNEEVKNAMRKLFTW
OR4C46 (Homo sapiens), sequence (A6NHA9 whole entry): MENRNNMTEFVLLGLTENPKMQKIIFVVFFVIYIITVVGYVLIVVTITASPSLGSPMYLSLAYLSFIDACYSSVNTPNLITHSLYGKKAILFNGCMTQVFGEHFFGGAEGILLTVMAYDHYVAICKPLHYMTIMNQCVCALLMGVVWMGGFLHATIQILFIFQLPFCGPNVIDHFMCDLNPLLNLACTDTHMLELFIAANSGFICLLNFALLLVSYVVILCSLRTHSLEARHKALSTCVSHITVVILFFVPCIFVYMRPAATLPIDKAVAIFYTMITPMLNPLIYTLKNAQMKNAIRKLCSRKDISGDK
OR4C12 (Homo sapiens), sequence (Q96R67 whole entry): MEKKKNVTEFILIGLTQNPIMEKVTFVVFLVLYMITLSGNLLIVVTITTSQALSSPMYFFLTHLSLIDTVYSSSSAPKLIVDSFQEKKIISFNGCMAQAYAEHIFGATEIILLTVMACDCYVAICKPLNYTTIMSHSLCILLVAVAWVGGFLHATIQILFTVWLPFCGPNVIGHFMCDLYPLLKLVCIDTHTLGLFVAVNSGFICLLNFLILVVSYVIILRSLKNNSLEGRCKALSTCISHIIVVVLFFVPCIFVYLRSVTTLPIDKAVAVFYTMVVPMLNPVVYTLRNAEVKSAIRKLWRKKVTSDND
OR4C3, sequence (as listed by the source): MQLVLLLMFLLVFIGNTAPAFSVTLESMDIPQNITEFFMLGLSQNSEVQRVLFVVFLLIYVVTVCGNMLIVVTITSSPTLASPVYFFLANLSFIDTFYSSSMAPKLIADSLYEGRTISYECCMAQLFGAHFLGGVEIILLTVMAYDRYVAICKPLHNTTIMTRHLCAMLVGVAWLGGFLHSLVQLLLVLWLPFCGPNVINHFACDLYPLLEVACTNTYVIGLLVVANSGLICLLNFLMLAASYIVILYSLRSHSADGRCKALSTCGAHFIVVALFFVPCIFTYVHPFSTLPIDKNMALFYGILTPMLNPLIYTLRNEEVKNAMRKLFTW
OR4C6 (Homo sapiens), sequence (Q8NH72 whole entry): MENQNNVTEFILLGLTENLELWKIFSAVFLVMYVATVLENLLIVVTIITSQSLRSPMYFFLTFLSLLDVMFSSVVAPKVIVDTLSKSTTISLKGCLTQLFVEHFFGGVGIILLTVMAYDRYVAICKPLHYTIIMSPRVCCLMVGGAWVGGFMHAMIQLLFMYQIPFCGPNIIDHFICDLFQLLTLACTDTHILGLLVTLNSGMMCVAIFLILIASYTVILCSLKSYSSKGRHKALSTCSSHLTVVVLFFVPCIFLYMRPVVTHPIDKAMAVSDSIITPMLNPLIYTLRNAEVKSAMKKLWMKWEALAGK
OR4C15 (Homo sapiens), sequence (Q8NGM1 whole entry): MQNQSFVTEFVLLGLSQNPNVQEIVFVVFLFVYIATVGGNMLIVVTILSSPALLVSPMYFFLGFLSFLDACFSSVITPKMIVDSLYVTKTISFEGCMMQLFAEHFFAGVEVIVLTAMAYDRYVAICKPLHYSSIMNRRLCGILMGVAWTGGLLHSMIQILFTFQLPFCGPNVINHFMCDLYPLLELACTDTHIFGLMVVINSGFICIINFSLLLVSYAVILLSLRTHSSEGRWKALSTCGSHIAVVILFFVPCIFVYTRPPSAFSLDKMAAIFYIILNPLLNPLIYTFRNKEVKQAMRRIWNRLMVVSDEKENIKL
OR4C5 (Homo sapiens), sequence (Q8NGB2 whole entry): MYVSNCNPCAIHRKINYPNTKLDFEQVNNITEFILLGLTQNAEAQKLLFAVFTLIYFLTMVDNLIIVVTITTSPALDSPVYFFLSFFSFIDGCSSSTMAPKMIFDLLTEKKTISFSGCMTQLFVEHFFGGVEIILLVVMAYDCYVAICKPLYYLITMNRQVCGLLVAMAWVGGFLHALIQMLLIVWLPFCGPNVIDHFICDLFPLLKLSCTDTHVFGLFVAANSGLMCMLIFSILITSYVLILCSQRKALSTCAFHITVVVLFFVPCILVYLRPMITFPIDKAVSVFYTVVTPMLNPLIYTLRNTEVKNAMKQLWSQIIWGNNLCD
OR4A8 (Homo sapiens), sequence (P0C604 whole entry): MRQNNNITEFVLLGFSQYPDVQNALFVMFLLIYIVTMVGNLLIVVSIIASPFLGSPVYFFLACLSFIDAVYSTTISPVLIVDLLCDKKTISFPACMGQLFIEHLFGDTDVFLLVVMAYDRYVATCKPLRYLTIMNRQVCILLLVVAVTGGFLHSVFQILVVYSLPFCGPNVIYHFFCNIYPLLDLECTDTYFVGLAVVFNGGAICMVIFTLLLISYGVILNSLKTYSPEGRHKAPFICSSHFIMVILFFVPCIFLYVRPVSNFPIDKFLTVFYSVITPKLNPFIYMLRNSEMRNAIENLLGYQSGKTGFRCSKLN

SMILES	odorant receptor agonist call [1]	odorant receptor agonist call [2]	odorant receptor agonist call [3]	odorant receptor agonist call [4]	odorant receptor agonist call [5]	odorant receptor agonist call [6]	odorant receptor agonist call [7]	odorant receptor agonist call [8]	odorant receptor agonist call [9]	odorant receptor agonist call [10]	odorant receptor agonist call [11]	odorant receptor agonist call [12]	odorant receptor agonist call [13]	odorant receptor agonist call [14]	odorant receptor agonist call [15]	odorant receptor agonist call [16]	odorant receptor agonist call [17]	odorant receptor agonist call [18]	odorant receptor agonist call [19]	odorant receptor agonist call [20]
CC(C)=CCCC(C)=CCO	inactive																			
CCC(S)C(C)CO (centres undefined)		inactive	inactive	inactive	inactive	inactive	inactive	inactive	inactive	inactive	inactive	inactive	inactive	inactive	inactive	inactive	inactive			
CCCC(S)CCOC(C)=O (centres undefined)	inactive		inactive	inactive	inactive	inactive	inactive	inactive	inactive	inactive		inactive			inactive	inactive	inactive	inactive	inactive	
CCCCCC(S)C(C)CO (centres undefined)		inactive	inactive	active	inactive	inactive	inactive	inactive	inactive	inactive	inactive	inactive	inactive	inactive	inactive	inactive	inactive			
CC1=C(O)C(=O)OC1C (centres undefined)	inactive		inactive	inactive	inactive	inactive	inactive	inactive	inactive	inactive		inactive			inactive	inactive	inactive	inactive	inactive	
CC1=NC(C)C(C)S1 (centres undefined)	inactive		inactive	inactive	inactive	inactive	inactive	inactive	inactive	inactive		inactive			inactive	inactive	inactive	inactive	inactive	
CC(CO)CS (centres undefined)		inactive	inactive	inactive	inactive	inactive	inactive	inactive	inactive	inactive	inactive	inactive	inactive	inactive	inactive	inactive	inactive			
Cc1cnc(C)c(C)n1	inactive		inactive	inactive	inactive	inactive	inactive	inactive	inactive	inactive		inactive			inactive	inactive	inactive	inactive	inactive	
CCCCCC(=O)C(C)C(C)=O (centres undefined)		inactive	inactive	inactive	inactive	inactive	inactive	inactive	inactive	inactive	inactive	inactive	inactive	inactive	inactive	inactive	inactive			
CCC1OC(=O)C(O)=C1C (centres undefined)	inactive		inactive	inactive	inactive	inactive	inactive	inactive	inactive	inactive		inactive			inactive	inactive	inactive	inactive	inactive	
CC1=C(O)C(=O)C(C)O1 (centres undefined)	inactive		inactive	inactive	inactive	inactive	inactive	inactive	inactive	inactive		inactive			inactive	inactive	inactive	inactive	inactive	
CCCCCCC=CCCC=O			inactive	inactive	inactive	inactive	inactive	inactive	inactive	inactive	inactive	inactive	inactive	inactive	inactive	inactive	inactive	inactive		
CCC1OC(C)=C(O)C1=O (centres undefined)	inactive		inactive	inactive	inactive	inactive	inactive	inactive	inactive	inactive		inactive			inactive	inactive	inactive	inactive	inactive	
CC1CCCCCCCCCCCCC(=O)C1 (centres undefined)			inactive	inactive	inactive	inactive	inactive	inactive	inactive	inactive	inactive	inactive	inactive	inactive	inactive	inactive	inactive			inactive
CCCCC(S)C(C)CO (centres undefined)		inactive	inactive	inactive	inactive	inactive	inactive	inactive	inactive	inactive	inactive	inactive	inactive	inactive	inactive	inactive	inactive			
CC(=O)c1c(C)c([N+](=O)[O-])c(C(C)(C)C)c([N+](=O)[O-])c1C			inactive	inactive	inactive	inactive	inactive	inactive	inactive	inactive	inactive	inactive	inactive	inactive	inactive	inactive	inactive			inactive
